Assay: Toxicity liver stage against HepG2, at 10uM
Format: cell-based
Design: test concentration 10 uM, cell line HepG2-A16-CD81EGFP
Conditions: human, HepG2-A16-CD81EGFP cells; read-out: INHIBITION
Outline: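 Uninfected HepG2-A16-CD81EGFP cells, 3 × 10^3 per well, 1536-well, plated on prespotted compound at 10 μM final, parasite-free screening media added to match infected plates; puromycin 10 μM positive, DMSO 0.5% negative; run in parallel with 48 h PbLuc assay at 37 °C, 5% CO2; viability by CellTiter-Glo luminescence, normalized to controls.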

SMILES | cytotoxicity at 10 µM [%]
O=C(NCCn1cccn1)C1CCC(=O)N(CC2CCCCC2)C1 (stereo unspecified) | 6.8
Cc1ccc(S(=O)(=O)c2ncccc2CN2CCOCC2)cc1 | -41
CCSc1ccccc1C(=O)NCCN1CCC(c2cccs2)CC1 | -7.98
CCOCC1COCCC12CCN(C(=O)C1=CCCC1)CC2 (stereo unspecified) | -2.35
CC(=O)NCC(=O)N1CCc2nc(-c3ccccc3)nc(C)c2CC1 | -2.54
O=S(=O)(C1CC1)N1CCc2ncc(Cn3cccn3)n2CC1 | 9.58
Cc1nc(-c2ccc(F)cc2)nc2c1CCN(C(=O)CN(C)C)CC2 | -1.65
CCOC(=O)C1CN(C(=O)COC)Cc2ncn(CC)c21 (stereo unspecified) | 6.01
COC1COC2(CCN(C(=O)c3ncccn3)CC2)C1 (stereo unspecified) | 6.07
Cc1nc([C@@H]2C[C@@H]3CCN(Cc4cnn(C)c4)C[C@H]3O2)sc1C | -3.49
O=C(c1ccc(Cn2cc(Br)cn2)cc1)N1CCOCC1 | -13.6
CCn1nc(C)c2nc(C)nc(NC3CCCC3)c21 | 9.12
Cc1cc(C(F)(F)F)nn1C(C)C(=O)NN1CCN(C)CC1 (stereo unspecified) | 20.4
Cc1ccc(CNC(=O)Cn2ncc3c2c(C)nn3C)cc1 | 22.2
CCC(O)Cn1nc(-c2ccc(C(=O)O)cc2)cc1-c1ccc(F)cc1 (stereo unspecified) | 1.24
COCCN1CCCC(c2ccnc3c(C(N)=O)cnn23)C1 (stereo unspecified) | 2.05
Fc1ccc(-c2cnc(C3CCNCC3)cn2)cc1 | -7.14
CNC(=O)C1(C)CCCN1Cc1cnn(C)c1C (stereo unspecified) | 5.45
CC(=O)N1Cc2ccccc2OC2(CCN(C(=O)C3CC3)CC2)C1 | 9.91
O[C@H]1CN(Cc2cccc(C(F)(F)F)c2)CC[C@@]12CCCO2 | -19.6
CC(=O)N1CCCC(c2ccc(Cc3ccccc3)cn2)C1 (stereo unspecified) | -20.6
CCCn1ncc(CN2C[C@@H]3CCCN3C[C@H]2CCSC)c1C | -11.2
CC(C)S(=O)(=O)N1CCC(c2[nH]ncc2S(C)(=O)=O)C1 (stereo unspecified) | -21.5

SMILES | cytotoxicity at 10 µM [%]
CN(C)c1cncc(C2CCN(CC3(O)CCCCC3)CC2)n1 | -30
CCSCCN1CCCN(S(C)(=O)=O)CC1 | -2.75
Cc1cnn(-c2ccc(S(N)(=O)=O)cc2F)c1 | 1.64
COc1ccc(C2CCCN2c2ccc(C#N)cn2)c(OC)c1 (stereo unspecified) | -3.42
Cc1nccn1-c1ccc(CNS(=O)(=O)N2CCCC(C)C2)cn1 (stereo unspecified) | 5.39
CN1CCC(NC(=O)Nc2cnn(-c3ccccc3Cl)c2)C1=O (stereo unspecified) | -4.17
Cc1cccc(Oc2ccccc2CNC(=O)C2CCC(=O)NC2)c1 (stereo unspecified) | 10.6
CC1CN(C)c2ccccc2CN1CCn1cncn1 (stereo unspecified) | -12.7
Cc1ccc(CNCc2nccn2C)c(OC(C)(C)C)c1 | -2.58
Cc1csc(CN(C)C(C)C(=O)N2CCc3ccccc3C2)n1 (stereo unspecified) | -11.7
Cc1nc(S(=O)(=O)NCCC(=O)NCc2ccc(C#N)cc2)cn1C | 5.17
CS(=O)(=O)Cc1ccc(Cl)cc1NCc1ccccc1F | 6.8
N#Cc1ccccc1N1CCCN(CC(=O)Nc2ccc(Cl)cn2)CC1 | -0.539
Cc1cc(C)c(CNC(=O)C(C)Oc2ccccc2C#N)c(=O)[nH]1 (stereo unspecified) | 4.59
Cc1ccc(C(CNCc2cccn2C)N2CCOCC2)s1 (stereo unspecified) | 14.9
COc1ccc(CNCC2CCN(CCO)CC2)cc1F | -3.71
CCNC(=O)NC1CCN(c2ccc(S(=O)(=O)CC)cc2)CC1 | 7.89
Cc1c(C(=O)NCC(C)C)nnn1-c1cccc2c1CCN(C(C)C)C2 | -12.3
Cc1nc(C)n(C2CCCN(C(=O)CCc3cscn3)C2)n1 (stereo unspecified) | 6.74
CC(=O)NC(C)C(=O)N(Cc1ccc(C)c(C)c1)C1CC1 (stereo unspecified) | 8.77
CC(C)(C)Cc1noc2ncc(C(=O)N3CCSCC3)cc12 | -0.779
CC(C)(C)C(O)CN1CCN(Cc2nccn2CC(F)(F)F)CC1 (stereo unspecified) | 4.77
CN(C)C(CNC(=O)c1ncoc1-c1ccccc1)c1ccsc1 (stereo unspecified) | -0.303

SMILES | cytotoxicity at 10 µM [%]
Nc1c(Cl)cnn1C1CCN(Cc2ccccc2)C1 (stereo unspecified) | 0.648
O=C(NCc1ccco1)Nc1ccc2nc(N3CCOCC3)oc2c1 | 4.17
CC(C)(O)CN1CCN(C(=O)COCC(F)(F)F)CC1 | -12.9
Cc1nn(C(C)(C)C)c(C)c1C(=O)NCC1(C(N)=O)CCOCC1 | 3.28
Cc1nc(CN2CCCC(N(C)c3cnc4ccccc4n3)C2)no1 (stereo unspecified) | -14.6
CC(NC1CCN(CCc2ccncc2)CC1)c1cnn(C(C)C)c1 (stereo unspecified) | -4.97
CC(=O)N1CCN(C(=O)NCCCc2cn[nH]c2C)CC1 | 12.1
CC(C)c1nnc(CNc2nc(-c3cccnc3)nc3c2CCC3)n1C | 8.74
CCc1ncc2c(n1)CN(Cc1nc(C)c(C)o1)CC2 | 2.92
O=C1N(c2ccsc2)CCC12CCCN(c1ncc(F)cn1)C2 (stereo unspecified) | -105
O=C(C1=CCCC1)N1C[C@@H]2COC[C@]2(COCC2CC2)C1 | -96.2
COCC(=O)N1CC[C@H]2C[C@H](C)O[C@@H]2C1 | -0.877
CCC[C@H]1CN(Cc2ccc3c(c2)OCCO3)C[C@@H]1NC(=O)COC | -4.19
COc1ccc(-n2nc(C)c(C(C)=O)c2C)cc1CO | 11.2
COc1ccc2[nH]cc(C(=O)N3CC[C@H](CO)[C@@H](O)C3)c(=O)c2c1 | 1.26
COc1cc2c(cc1CN1C[C@@H](CN3CCOCC3)[C@@H](CO)C1)CCC2 | -2.37
C=C(C)COc1cccc(CNC(COC)c2ccnn2C)c1 (stereo unspecified) | -3.57
O=C(c1c[nH]c(=O)[nH]1)N1CCCC2(CCC(=O)N(C3CCCC3)C2)C1 (stereo unspecified) | -3.74
CCC(Nc1ncnc2sc(C(=O)O)c(C)c12)c1ccnn1C (stereo unspecified) | 0.512
CC(=O)c1cc(C(=O)N2CCC(CC(C)C)C2)c(=O)[nH]c1C (stereo unspecified) | 4.4
CCOc1ccccc1CN(CC)Cc1ccc(S(=O)(=O)NC)cc1 | -0.943
Cc1cc(C)cc(-n2ncc3c2CCCC3N)c1 (stereo unspecified) | 7.63
CCn1cnnc1CN(C)C(=O)c1cc(COc2cccc(F)c2)[nH]n1 | 12.3

SMILES | cytotoxicity at 10 µM [%]
Cc1[nH]c2c(F)cccc2c1CC(=O)N1CCN(C2CCSCC2)CC1 | 4.82
Cc1nc(CNC(=O)c2cc(Cn3ccnc3C(C)C)[nH]n2)sc1C | 2.99
Cc1ccc(C2(O)CCN(C(=O)c3ccc(S(N)(=O)=O)cc3)CC2)nc1 | -2.13
CN(C)C(C(=O)N1CC(Oc2ccccc2F)C1)c1ccc(F)cc1 (stereo unspecified) | 1.28
CC(C)=CCN1CC2(CCN(Cc3cccc(C#N)c3)CC2)CC1=O | -4.39
O=C1CN(Cc2cc(O)c3cccc(F)c3n2)CCN1C1CCCC1 | 4.45
O=C(c1ccon1)N1CCc2ncnc(NCc3ccccn3)c2CC1 | 0.436
Cc1nc2ccc(-n3ncnc3[C@@H]3CCCN3S(C)(=O)=O)cc2s1 | -11.5
CN(C)CCN1CC2(CCCN(c3ncc(Cl)cc3F)C2)CCC1=O (stereo unspecified) | -13.6
COc1cc(OC)cc(-c2cccc3c2OC(CN)C3)c1 (stereo unspecified) | -53
CCNc1ncc(C(=O)NC2CCSC2)cn1 (stereo unspecified) | -8.85
CC(O)CN1CCN(Cc2cccc(C(=O)N3CCCCC3)c2)CC1 (stereo unspecified) | -4.83
Cc1cnn(CC2CCCN2Cc2cn3ccsc3n2)c1 (stereo unspecified) | -1.75
CC(C)c1noc(CCC(=O)N2CCN(Cc3ccncc3)CC2)n1 | -9.08
N#CC1(NC(=O)CN2CCC(c3ccnn3CCO)CC2)CCCC1 | 2.85
CN(Cc1cccc(F)c1)C(=O)CN1CCOC(Cn2cncn2)C1 (stereo unspecified) | -2.09
Cc1ccc(-c2nnc(CNCCn3cccn3)o2)cc1 | -26.1
Cc1nc(C)n(CC2CCCN2CCOc2cccc(F)c2)n1 (stereo unspecified) | -0.945
CCc1nc(C2CCCN2C(=O)c2cnc[nH]2)no1 (stereo unspecified) | -13.6
CNc1snc(C)c1C(=O)N1CCCC(n2ccnc2C)C1 (stereo unspecified) | -14.1
Cc1cnn(C2CCCN(C(=O)c3cc(Cl)c4c(c3)OCO4)C2)c1 (stereo unspecified) | -5.25
O=C(NC1CC1)C1CCN(c2snc3ccccc23)CC1 | -5.43
Cn1ccc(CN2CCC(OCCc3ccccc3)CC2)cc1=O | -4.43

SMILES | cytotoxicity at 10 µM [%]
Cc1cc(C(=O)N2CCCCC2C)ccc1NCC(=O)N1CCOCC1 (stereo unspecified) | 4.08
CN1CCN(c2cc(CNC(=O)c3ccc(=O)n(C)c3)ccn2)CC1 | -6.95
Cn1cc(Cl)cc1C(=O)N1CCN(Cc2ccsc2)CC1 | -2.86
CCn1ncc2c1CCCC2NCc1ccc(OC)c(C)c1 (stereo unspecified) | -8
COCCN1CCN(Cc2cccc(C(N)=O)c2)CC1C (stereo unspecified) | 0.794
Cc1cc(C(=O)NCc2ccc(N3CCCC(C(N)=O)C3)cc2)[nH]n1 (stereo unspecified) | 4.23
O=C(NCC(F)(F)F)C1CSCN1S(=O)(=O)c1ccc(F)cc1 (stereo unspecified) | 1.85
N#Cc1ccccc1OCCN1CCCC1Cn1cccn1 (stereo unspecified) | -9.14
N#Cc1ccc(N2CC3(CCN(c4nccs4)C3)C2)nc1 | -12.5
CCOCc1cnc2n1CCN(C(=O)Cc1ccccn1)C2C (stereo unspecified) | 8.04
c1csc(CN2CCCn3cnc(COCC4CC4)c3C2)n1 | 9.7
O=C(c1cnccn1)N1CC[C@@H]2CO[C@@H](CN3CCCC3)[C@@H]2C1 | -1.19
CCOCC1c2c(cnn2C)CCN1C(=O)c1cc(C)on1 (stereo unspecified) | -81.9
CN(C)Cc1cnc2n1CCN(C(=O)Cc1cccc(F)c1)CC2 | -11.7
Cc1ccc(OCC(=O)N2C[C@@H]3CN(C)CCO[C@@H]3C2)cc1 | -0.204
CN1CCN(C(=O)c2nc3c(s2)CCCN3C(=O)C2CC2)CC1 | 1.82
COC(=O)CCC(=O)N1CCCC2(CCCN2Cc2cccc(F)c2)C1 (stereo unspecified) | -104
CC(C)CN1CCCC12CCN(c1nncs1)C2 (stereo unspecified) | 1.81
CCNc1ncc(C(=O)NC2CCC(n3cnnc3)CC2)cn1 (stereo unspecified) | 9.45

Reference: ChEMBL document CHEMBL4513216, “Probing the Open Global Health Chemical Diversity Library for Multistage-Active Starting Points for Next-Generation Antimalarials” (ACS Infect Dis, 2020)
